SENP1 FRET inh: inhibitors of human SENP1 SUMO protease catalytic domain | Q9P0U3 | recombinant SENP1 catalytic domain, CyPet-SUMO1-YPet FRET cleavage | inhibition, % at 10 µM | hit rate 0.21% among 360,000;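 active means inhibition at least 30% at 10 µM, raw YFP signal under a set limit, fluorescence ratio 0.5 to 1.5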;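 further: 0% = enzyme with DMSO and 100% = no enzyme wells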
Target sequence (Q9P0U3 419-644 limits assumed): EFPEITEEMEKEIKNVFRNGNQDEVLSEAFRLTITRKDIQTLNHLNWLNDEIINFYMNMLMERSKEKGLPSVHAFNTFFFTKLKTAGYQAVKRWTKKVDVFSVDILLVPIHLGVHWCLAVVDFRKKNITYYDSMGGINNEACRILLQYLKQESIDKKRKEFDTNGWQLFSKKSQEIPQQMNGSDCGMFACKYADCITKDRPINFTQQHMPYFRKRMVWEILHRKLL
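System: Recombinant human SENP1 catalytic domain, His6-tagged | Incubation: Enzyme reaction for 50 min at room temperature, dark | Medium: Tris pH 8 with BME, BSA, NP40 and catalase | Also added: 25 nM SUMO1 FRET substrate | Compound: 10 µM single point, 0.5% DMSO | Measured by: FRET fluorescence in CFP and YFP emission channels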
Cardio protect: myocardial damage modulation in H9c2 cells; H9c2 cardiomyocytes, H2O2 injury protection, ATPLite, 2 h; protection from H2O2 cell death, % at 20 µM; hit rate 0.63% among 360,000;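 active means compounds giving at least 50% protection of heart cells from peroxide-induced death in the single-dose screen, raw or plate-pattern-corrected value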;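 further: 0% = DMSO wells with peroxide and 100% = DMSO wells without peroxide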
Myeloid diff MLP: compounds promoting myeloid differentiation | ER-HoxA9 myeloid progenitors, lysozyme-GFP differentiation, flow cytometry | calls only at 10 µM | hit rate 1% among 360,000 | AID 624256;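 active means normalized GFP-positive differentiation at or above the plate's own cutoff, the solvent-only control mean plus 3 SD; inconclusive means no clear call, values can overlap the other calls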;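 further: cells exposed to compound for four days before flow analysis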
Exocytosis inh: blocks lytic granule exocytosis; inhibition, % at 10 µM; AID 651702; TALL-104 LAMP-1 surface exposure, flow cytometry; cells stimulated with thapsigargin and PMA; hit rate 0.66% among 360,000;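 active means inhibition above about 55%, limit read from the data; inconclusive means no clear call, values can overlap the other calls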
HNF4A DNA FP: change in binding of human HNF4 alpha to DNA; P41235; HNF4a-FITC DNA binding, fluorescence polarization, 1 h; activity change, % at 10 µM; hit rate 0.3% among 360,000; AID 1224865; in the data active means activity change above about 30%, passing the limit was not always enough
Pemphigus Ab inh: human desmoglein-3 autoantibody binding inhibition. DSG3-coupled beads, scFv-anti-DSG3-GFP binding, flow cytometry; stronger effect = lower value. binding (percent of control), % at 10 µM. hit rate 0.48% among 310,000. AID 588358;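 active means binding more than 3 SD below its plate's average and above zero; inconclusive means below that plate limit but binding exactly zero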;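 further: hits lower antibody fragment binding to DSG3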
* hit, by the source's call; i = inactive; ? = inconclusive; / = no result shown; + = active, no number. In the library only some 3% were active in any assay of this set; here they are far more common.

SMILES	SENP1 FRET inh	Cardio protect	Myeloid diff MLP	Exocytosis inh	HNF4A DNA FP	Pemphigus Ab inh
COc1cccc(CC(=O)Nc2ccc(S(=O)(=O)N3CCCCC3)cc2)c1	0.4	-1.6	i	0.7	-5.3	123.9
C#CCOCCOCCOCCNc1nc(N2CCN(C(=O)Cn3cc(CCCCN)nn3)CC2)nc(N2CCN(C(=O)Cn3cc(CCCCN)nn3)CC2)n1	1.9	0.4	i	-19.1	3.9	103.3
CCOC(=O)c1c(CSC(=N)N)n(-c2ccccc2)c2cc(Br)c(OC(C)=O)cc12	0.2	-25.9	i	80.6*	3.0	127.5
O=C(O)c1ccc(-c2ncc[nH]2)cc1	-1.3	5.8	i	-1.1	5.3	99.2
COc1ccc(Cn2c(=O)c3cccnc3n(Cc3ccc([N+](=O)[O-])cc3)c2=O)cc1	3.3	36.9	i	-2.4	-1.1	104.5
CCOc1ccc(/C=C2/C(=O)N(c3ccc(OC)cc3)C(=S)N2CC(=O)OC)cc1OCC	-22.8	15.2	i	8.5	46.8*	/
CCn1c2ccccc2c2nc3cc(OC)c(OC)cc3nc21	-26.4	50.9*	i	22.3	-6.2	97.9
Cn1c(O)c(/C=N/NC(=O)c2cc3ccccc3cc2O)c2ccccc21	-24.6	3.9	i	82.9*	61.8	112.9
O=C(COc1ccccc1[N+](=O)[O-])Nc1ccc(N2CCN(C(=O)c3cccs3)CC2)cc1	0.8	65.9*	i	30.4	5.3	/
CCCN1C(=O)/C(=C\C=C2\N(CC)c3ccccc3C2(C)C)SC1=S	83.1	-14.7	+	0.0	-0.1	145.7
Cc1cccc(Oc2nc3ccccn3c(=O)c2/C=C(\C#N)C(=O)NC2CCS(=O)(=O)C2)c1 (centres undefined)	-133.5	14.1	i	1.5	1.3	100.5
Cc1noc(/C=C/c2ccco2)c1S(=O)(=O)N1CCC(C(=O)N(C)Cc2ccccc2)CC1	6.3	6.2	i	5.3	-1.7	97.2
O=C(CCCSc1nc2sc3c(c2c(=O)[nH]1)CCC3)NCCCO	1.1	57.9*	i	-0.1	-1.7	96.1
O=c1c2c3c(sc2ncn1/N=C/c1ccc([N+](=O)[O-])o1)CCCC3	2.0	-1.5	?	83.3*	-0.1	106.4
Cc1cc(C)cc(NC(=O)C(=S)NCc2ccccc2)c1	0.8	-5.4	i	-0.4	0.7	106.7
N#Cc1c(Cl)cccc1-n1ccnc1	1.8	5.1	+	-2.5	-0.9	99.6
O=C1OC(c2ccccc2)=CC1=Cc1ccccc1O	-112.1	6.8	i	2.8	-0.7	109.7
O=c1cc(-c2ccc(O)c(O)c2)oc2cc(O)cc(O)c12	24.9	61.9*	i	-0.6	-4.0	97.0
O=C(CN1CCCc2ccccc21)Nc1cc(S(=O)(=O)N2CCCC2)ccc1Cl	27.1	-11.1	i	2.5	-0.8	107.3
CC(=O)Nc1cccc(-c2nnc(-c3ccccc3)o2)c1	1.7	4.6	i	-2.1	-2.4	102.2
COc1ccccc1N1CCN(C(=O)c2ccc3ncsc3c2)CC1	1.2	-4.2	+	-6.2	3.1	105.6
CCCCNC(=O)c1cc2c(-c3ccc(Cl)cc3)nn(C)c2s1	-2.1	-4.5	i	-0.4	-3.1	101.5
COc1ccc(CCNC(=O)c2cc3c(C)nccc3[nH]c2=O)cc1OC	-3.7	75.8*	i	-1.7	0.2	/
Cc1cccc(CN2C(=O)N/C(=C/c3ccc(C)s3)C2=O)c1	13.6	-10.5	+	4.9	35.1*	119.4
CCOC(=O)c1sc(Nc2nc3c(F)cccc3s2)cc1C	-29.3	-7.9	i	-1.3	-0.1	78.1*
SMILES	SENP1 FRET inh	Cardio protect	Myeloid diff MLP	Exocytosis inh	HNF4A DNA FP	Pemphigus Ab inh
COc1ccc2[nH]c(=O)c(CN(CC3CCCO3)S(=O)(=O)c3ccccc3)cc2c1 (centres undefined)	-2.3	30.9	i	-1.7	2.2	96.8
CN(C)c1cc[n+](CC(=O)c2ccc(Br)cc2)cc1	-0.5	-0.8	i	1.4	-0.1	114.7
CS(=O)(=O)N(CC(=O)Nc1ccc(CC#N)cc1)c1ccc(C23CC4CC(CC(C4)C2)C3)cc1	1.0	-17.9	+	0.3	-1.0	84.3
COC(=O)Cn1c(C)c(/C=C/c2cc[n+](C)cc2)c2ccccc21	-24.9	-1.0	+	-1.4	127.7	203.8
Cc1cccc(NC(=O)c2nc[nH]c2C(=O)NCc2ccccc2)c1	0.3	2.4	i	-6.9	-1.9	104.3
Cc1nc(SCC(=O)N2CCN(c3ccccc3)CC2)c2oc3ccccc3c2n1	-0.5	74.5*	i	1.3	0.1	/
O=[N+]([O-])c1ccccc1N/N=C/c1c[nH]c2ccccc12	3.5	-0.4	i	-2.1	-2.1	103.5
CCOC(=O)N1CCC(NC(=O)c2cc3c(-c4ccc(Cl)cc4)nn(C)c3s2)CC1	-1.2	-2.1	i	3.3	-0.1	91.2*
COc1ccc(Br)cc1CN(C)CC(=O)NCc1ccc(F)cc1	1.9	-3.0	+	37.2	-2.0	149.2
COc1ccc([N+](=O)[O-])cc1NC(=O)C(C)OC(=O)Cn1[nH]c(=O)c2ccccc2c1=O (centres undefined)	-0.9	58.0*	i	-13.6	1.7	98.8
O=c1[nH][nH]c2c1C(C1CCCCC1)OC(C1CCCCC1)C2 (centres undefined)	1.7	/	i	-9.0	-1.7	/
CCOc1ccc(-n2cc(-c3ccccc3)c3c(N4CCOCC4)ncnc32)cc1	-0.2	63.0*	i	-1.3	-2.3	112.2
Cc1ccc2c(c1)S/C(=C/c1ccc[n+](CCO)c1)N2C	-1.4	-4.5	i	9.5	3.1	103.2
O=C(COC(=O)CCc1nc2ccccc2c(=O)[nH]1)NC(c1ccccc1)c1ccccc1	-4.6	58.6*	i	1.0	2.9	93.3
C=CCn1c(N)c(C(=O)NCC2CCCO2)c2nc3ccccc3nc21 (centres undefined)	-22.0	46.7	i	-3.1	4.7	115.4
Cc1ccc(-c2nn(-c3ccccc3)cc2/C=C2\SC(=S)N(CC(=O)O)C2=O)cc1	-27.4	-2.0	i	-2.7	-9.5	97.4
O=C(CCc1nc2ccccc2c(=O)[nH]1)N1CCN(S(=O)(=O)c2cccc(F)c2)CC1	-4.0	52.2*	i	33.1	3.9	113.0
COC(=O)c1cc(S(=O)(=O)NC2CCCCC2)cn1C	-0.9	-3.5	i	-16.2	-2.1	94.9
CCOc1ccc(C(=O)COC(=O)Cn2[nH]c(=O)c3ccccc3c2=O)cc1	-0.2	78.4*	i	-8.5	7.2	99.8
CSc1nc2ncc3c(n2n1)CC1c2ccccc2CCN1C3=O (centres undefined)	-56.5	58.9*	i	12.4	3.8	102.2
Cn1c2ccccc2c2cnn(CC(=O)Nc3ccc(F)cc3F)c(=O)c21	-2.6	-3.3	+	0.8	-0.7	100.3
